Our source for the IC50 and Ki values is ChEMBL document CHEMBL1147015, “Design and synthesis of selective, high-affinity inhibitors of human cytochrome P450 2J2” (Bioorg Med Chem Lett, 2006).

The IC50 is the concentration at which inhibition is half-maximal. As a reminder, the Ki is a measure of affinity in units of concentration, obtained from inhibition or displacement.

Experiment [1] deals with T1, Cytochrome P450 2J2 (Homo sapiens, UniProt P51589).
T1 sequence (P51589 whole entry): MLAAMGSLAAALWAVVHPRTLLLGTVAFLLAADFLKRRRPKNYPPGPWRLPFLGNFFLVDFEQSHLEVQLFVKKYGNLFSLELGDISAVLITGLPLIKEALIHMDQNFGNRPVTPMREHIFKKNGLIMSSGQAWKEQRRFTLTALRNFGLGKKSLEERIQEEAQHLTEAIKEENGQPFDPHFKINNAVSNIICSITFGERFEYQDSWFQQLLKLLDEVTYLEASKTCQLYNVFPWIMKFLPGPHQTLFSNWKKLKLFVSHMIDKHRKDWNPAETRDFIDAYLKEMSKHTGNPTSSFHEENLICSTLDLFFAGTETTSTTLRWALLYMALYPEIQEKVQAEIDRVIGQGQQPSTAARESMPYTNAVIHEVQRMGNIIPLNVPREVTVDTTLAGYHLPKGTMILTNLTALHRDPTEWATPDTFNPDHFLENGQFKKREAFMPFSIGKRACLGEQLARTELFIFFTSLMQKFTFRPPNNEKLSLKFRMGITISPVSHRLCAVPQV
Put plainly: Inhibition of human recombinant CYP2J2 expressed in baculovirus-infected Sf9 insect cells. In a few lines:
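Ebastine hydroxylation used as the read-out. Ebastine (0.5 μM) plus inhibitor incubated at 37 °C for 2 or 4 min with Sf9 microsomes (1 nM CYP2J2) in 0.1 M phosphate buffer pH 7.4, 0.1 mM EDTA and NADPH-generating system. Stopped with cold CH3CN/CH3COOH (10:1); protein spun out; supernatant analysed by HPLC on C18. IC50 determined.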

The target of experiment [2] is T2, Cytochrome P450 2B6 (Homo sapiens, UniProt P20813).
T2 sequence (P20813 whole entry): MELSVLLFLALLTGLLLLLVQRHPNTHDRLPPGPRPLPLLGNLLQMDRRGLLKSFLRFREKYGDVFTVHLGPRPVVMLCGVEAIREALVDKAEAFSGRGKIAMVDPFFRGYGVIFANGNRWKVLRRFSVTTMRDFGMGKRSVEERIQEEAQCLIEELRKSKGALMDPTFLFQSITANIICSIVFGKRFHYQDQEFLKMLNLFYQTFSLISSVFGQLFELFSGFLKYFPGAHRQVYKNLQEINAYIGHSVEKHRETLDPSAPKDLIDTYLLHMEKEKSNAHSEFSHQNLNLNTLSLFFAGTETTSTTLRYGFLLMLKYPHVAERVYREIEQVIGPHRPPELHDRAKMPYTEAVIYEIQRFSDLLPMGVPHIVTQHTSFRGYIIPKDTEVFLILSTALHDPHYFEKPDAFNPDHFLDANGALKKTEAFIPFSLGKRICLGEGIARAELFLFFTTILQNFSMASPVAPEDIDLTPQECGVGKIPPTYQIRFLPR
Put plainly: Inhibition of human recombinant CYP2B6. It is filed as ADME.

Experiment [3] has as its target T3, Cytochrome P450 2C8 (Homo sapiens, UniProt P10632).
T3 sequence (P10632 whole entry): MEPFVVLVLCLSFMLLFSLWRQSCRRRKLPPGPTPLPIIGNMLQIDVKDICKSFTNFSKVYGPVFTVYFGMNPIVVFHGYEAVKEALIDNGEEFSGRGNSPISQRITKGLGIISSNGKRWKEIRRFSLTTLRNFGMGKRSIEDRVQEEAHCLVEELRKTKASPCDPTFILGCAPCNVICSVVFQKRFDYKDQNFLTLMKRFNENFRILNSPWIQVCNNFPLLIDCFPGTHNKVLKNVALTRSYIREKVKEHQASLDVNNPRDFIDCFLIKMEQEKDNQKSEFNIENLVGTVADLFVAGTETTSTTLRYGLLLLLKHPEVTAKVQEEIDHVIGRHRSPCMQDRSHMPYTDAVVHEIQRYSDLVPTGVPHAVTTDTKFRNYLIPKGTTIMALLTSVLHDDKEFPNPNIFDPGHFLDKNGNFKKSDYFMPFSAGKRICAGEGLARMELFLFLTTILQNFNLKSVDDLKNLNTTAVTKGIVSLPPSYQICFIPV
Put plainly: Inhibition of human recombinant CYP2C8. Type of experiment: ADME.

For experiment [4], the target named is Cytochrome P450 2C9 (Homo sapiens, UniProt P11712). Put plainly: Inhibition of human recombinant CYP2C9. Type of experiment: ADME.
Cytochrome P450 2C9, sequence (P11712 whole entry): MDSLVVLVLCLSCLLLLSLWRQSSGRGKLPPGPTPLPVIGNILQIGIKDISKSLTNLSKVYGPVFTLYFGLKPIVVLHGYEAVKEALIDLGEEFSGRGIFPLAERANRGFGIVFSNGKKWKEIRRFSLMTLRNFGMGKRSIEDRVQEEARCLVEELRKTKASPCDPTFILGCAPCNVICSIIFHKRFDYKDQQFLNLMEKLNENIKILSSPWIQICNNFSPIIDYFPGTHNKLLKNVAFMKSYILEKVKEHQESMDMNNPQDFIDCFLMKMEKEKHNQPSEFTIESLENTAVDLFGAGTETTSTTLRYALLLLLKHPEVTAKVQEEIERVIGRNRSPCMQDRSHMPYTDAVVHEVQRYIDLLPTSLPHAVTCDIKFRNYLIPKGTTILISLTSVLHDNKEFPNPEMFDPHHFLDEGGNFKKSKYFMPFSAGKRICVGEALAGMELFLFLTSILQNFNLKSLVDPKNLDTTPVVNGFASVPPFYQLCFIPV
Experiment [5] has as its target Cytochrome P450 3A4 (Homo sapiens, UniProt P08684). In words: Inhibition of human recombinant CYP3A4. It is filed as ADME.

SMILES strings stand for the structures.

Cytochrome P450 3A4, sequence (P08684 whole entry): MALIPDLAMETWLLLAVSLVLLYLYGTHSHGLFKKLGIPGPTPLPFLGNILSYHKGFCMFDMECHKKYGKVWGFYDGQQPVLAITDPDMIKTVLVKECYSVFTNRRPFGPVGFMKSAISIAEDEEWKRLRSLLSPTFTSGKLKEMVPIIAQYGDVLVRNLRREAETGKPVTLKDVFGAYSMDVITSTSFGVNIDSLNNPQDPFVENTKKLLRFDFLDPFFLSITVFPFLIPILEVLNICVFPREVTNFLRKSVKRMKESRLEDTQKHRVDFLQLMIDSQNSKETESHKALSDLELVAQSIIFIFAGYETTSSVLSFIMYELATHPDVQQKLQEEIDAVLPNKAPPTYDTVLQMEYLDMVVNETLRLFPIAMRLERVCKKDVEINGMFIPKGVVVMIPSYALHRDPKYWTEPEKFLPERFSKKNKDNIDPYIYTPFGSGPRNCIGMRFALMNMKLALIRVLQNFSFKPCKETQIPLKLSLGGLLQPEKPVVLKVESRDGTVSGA

As for `COc1ccc(C(=O)CCCN2CCC(C(O)(c3ccccc3)c3ccccc3)CC2)cc1`, the IC50 in experiment [1] turned out to be 7600 nM.

For the molecule `O=C(CCCN1CCC(C(O)(c2ccccc2)c2ccccc2)CC1)c1ccc(CC(F)F)cc1`, the half-inhibitory concentration (IC50) in experiment [1] amounted to 2200 nM. Regarding `CC(=O)OCCCc1ccc(C(=O)CCCN2CCC(C(O)(c3ccccc3)c3ccccc3)CC2)cc1`, the IC50 in experiment [1] is 2500 nM. For `CCCc1ccc(C(=O)CCCN2CCC(C(O)(c3ccccc3)c3ccccc3)CC2)cc1`, the IC50 in experiment [1] is 400 nM; in experiment [2], 28000 nM; in experiment [3], over 100000 nM; in experiment [4], 26000 nM; in experiment [5], 7900 nM. Besides, the inhibitory constant (Ki) in experiment [1] turned out to be 160 nM. Consider `O=C(CCCN1CCC(C(O)(c2ccccc2)c2ccccc2)CC1)c1ccc(Br)cc1`, for which, in experiment [1], the IC50 amounted to 4200 nM. Consider `O=C(CCCN1CCC(C(O)(c2ccccc2)c2ccccc2)CC1)c1ccc2c(c1)OCO2`, for which the IC50 in experiment [1] turned out to be 6700 nM. Take `O=C(CCCN1CCC(C(O)(c2ccccc2)c2ccccc2)CC1)c1ccc(CCCO)cc1`: the IC50 in experiment [1] amounted to 1900 nM.

For `CCc1ccc(C(=O)CCCN2CCC(C(O)(c3ccccc3)c3ccccc3)CC2)cc1`, the 50% inhibitory concentration (IC50) in experiment [1] worked out at 600 nM. For the molecule `CCCCc1ccc(C(=O)CCCN2CCC(C(O)(c3ccccc3)c3ccccc3)CC2)cc1`, in experiment [1], the 50% inhibitory concentration (IC50) stood at 700 nM.

`O=C(CCCN1CCC(C(O)(c2ccccc2)c2ccccc2)CC1)c1ccc(CCO)cc1`: in experiment [1], the IC50 is 1300 nM. On to `CC(C)(C)c1ccc(C(=O)CCCN2CCC(C(O)(c3ccccc3)c3ccccc3)CC2)cc1` [TERFENADONE], for which the IC50 in experiment [1] is 700 nM. `C=CCc1ccc(C(=O)CCCN2CCC(C(O)(c3ccccc3)c3ccccc3)CC2)cc1`: the IC50 was 400 nM in experiment [1]; 21000 nM in experiment [2]; over 100000 nM in experiment [3]; 21000 nM in experiment [4]; 5500 nM in experiment [5].

`Cc1ccc(C(=O)CCCN2CCC(C(O)(c3ccccc3)c3ccccc3)CC2)cc1`: the half-inhibitory concentration (IC50) in experiment [1] turned out to be 700 nM.
